# Screening results: PubChem BioAssay, Broad Institute
# T cruzi growth-1 = T. cruzi intracellular proliferation inhibitors, primary screen, cell-based, beta-gal Tulahuen parasites, NIH3T3 host, luminescence; T. cruzi beta-gal in NIH3T3, GalScreen luminescence, 90 h; inhibition, % at 8.34 µM; hit rate 5.9% among 77,000; AID 624255, 2012;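 active means mean inhibition above about 93%, with at least 55% of replicates each passing it, limit read from the data, passing the limit was not always enough; inconclusive means only one of those two conditions holds; inactive means neither condition holds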
# GASC1 inh = inhibitors of GASC-1 (KDM4C) histone demethylase, primary screen, biochemical, single concentration HTS | hit rate 0.15% among 96,000 | AID 720574, 2013 | GST-KDM4C 2-372, H3K9me3 peptide, LANCE TR-FRET | Lysine-specific demethylase 4C (Homo sapiens), Q9H3R0 | inhibition, % at 12.5 µM;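 active means mean replicate inhibition above about 25%, with at least 55% of replicates also reaching it, limit read from the data, passing the limit was not always enough; inconclusive means only one of those two conditions met; inactive means neither condition met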
#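 System: N-terminal GST-fused human GASC-1 (KDM4C) fragment, residues 2-372 / Amount: 10 nM GST-KDM4C in enzyme reaction / Also added: H3K9me3 peptide with Fe(II)/2OG / Times: 30 min demethylation and 1 h detection at room temperature / Signal: LANCE TR-FRET / Read-out basis: Fall in 671/618 emission ratio as inhibition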
# IDH1 mut inh = inhibitors of IDH1 R132H reductase, primary screen, biochemical, plate reader, single point. AID 624101, 2012. inhibition, % at 10 µM. hit rate 0.18% among 70,000. diaphorase/resazurin fluorescence, 60 min; in the data active means inhibition above about 34%; inconclusive means no clear call, values can overlap the other calls; inactive means below about 11%;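 further: 0% = DMSO and 100% = no enzyme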
# Target sequence (O75874 whole entry R132H): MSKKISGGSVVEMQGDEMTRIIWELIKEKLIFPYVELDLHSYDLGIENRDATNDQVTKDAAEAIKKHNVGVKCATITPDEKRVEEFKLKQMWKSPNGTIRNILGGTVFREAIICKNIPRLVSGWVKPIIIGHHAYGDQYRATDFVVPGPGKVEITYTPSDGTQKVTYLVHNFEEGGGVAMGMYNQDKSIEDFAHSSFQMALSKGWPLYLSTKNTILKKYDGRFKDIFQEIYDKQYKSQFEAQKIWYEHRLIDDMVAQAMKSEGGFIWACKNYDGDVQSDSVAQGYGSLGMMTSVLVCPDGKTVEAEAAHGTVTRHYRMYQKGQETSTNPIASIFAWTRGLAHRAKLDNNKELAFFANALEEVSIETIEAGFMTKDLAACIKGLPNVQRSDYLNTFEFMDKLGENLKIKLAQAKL
# T cruzi growth-2 = T. cruzi intracellular proliferation inhibitors, confirmation, cell-based, NIH3T3 host, beta-gal parasite, luminescence, cherry-pick. shares compounds with T cruzi growth-1. T. cruzi beta-gal in NIH3T3, GalScreen luminescence, 90 h. inhibition, % at 8.35 µM. hit rate 72% among 5,600. AID 651739, 2012;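 active means mean replicate inhibition above about 95% and at least 55% of replicates individually reaching it, limit read from the data; inconclusive means only one of the two criteria is met; inactive means neither criterion is met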
# T cruzi growth-3 = inhibitors of intracellular T. cruzi replication, confirmation, NIH3T3 host cells, beta-gal parasites, cherry-pick, set 2 | inhibition, % at 2.09 µM | hit rate 21% among 5,600 | T. cruzi beta-gal in NIH3T3, GalScreen luminescence, 90 h | AID 651740, 2012 | shares compounds with T cruzi growth-1;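 active means mean inhibition above about 95%, with at least 55% of replicates also reaching it, limit read from the data; inconclusive means meets just one of the two conditions; inactive means meets neither condition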;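 further: plate controls were neutral control median for no effect and positive control median for full effect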
# 3T3 cytotox = cytotoxicity in mouse NIH/3T3 fibroblasts, confirmation, cytotoxicity control for T. cruzi proliferation inhibitor project, cell-based, cherry-pick, single point; shares compounds with T cruzi growth-1; cytotoxicity (signal decrease), % at 8.35 µM; AID 651742, 2012; hit rate 14% among 5,600; NIH/3T3 viability, CellTiter-Glo ATP luminescence, 90 h;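 active means mean signal decrease across replicates above about 35% based on untreated-well scatter, with enough replicates individually passing, limit read from the data; inconclusive means no rule stated though some were filed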;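 further: 0% = median of neutral control wells and 100% = median of positive control wells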
# NIH3T3 tox 2 = NIH/3T3 fibroblast cytotoxicity, confirmation, cytotoxicity control, cell-based, cherry-pick, single point, set 2; hit rate 56% among 5,600; NIH/3T3 viability, CellTiter-Glo ATP luminescence, 90 h; inhibition, % at 24.9 µM; shares compounds with T cruzi growth-1; AID 651744, 2012;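 active means mean loss of cell viability signal at or above a set limit, and enough replicates individually reaching it; inconclusive means meets only the mean limit or only the replicate share; inactive means meets neither condition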;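 further: 0% = median of neutral control wells and 100% = median of positive control wells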
# * marks the source's active call; other numbers are inactive results; ? = inconclusive; nt = no result shown. The full list was thinned out, with hits kept by preference.
SMILES,T cruzi growth-1,GASC1 inh,IDH1 mut inh,T cruzi growth-2,T cruzi growth-3,3T3 cytotox,NIH3T3 tox 2
CC(=O)c1ccc(NC(=O)CSc2nnc3n(C)c(=O)c4c5c(sc4n23)CCCC5)cc1,nt,nt,0,nt,nt,nt,nt
Cc1noc(C)c1NC(=O)N[C@H]1CC[C@H](CCNC(=O)C2CCCC2)O[C@H]1CO,nt,-1,0,nt,nt,nt,nt
CC(C)CC#Cc1ccc2c(c1)O[C@H](CN(C)Cc1cccnc1)[C@H](C)CN([C@H](C)CO)S2(=O)=O,106*,-2,16,104*,82,32,103*
COc1cccc(-c2ccc([C@@H]3[C@H]4CNCC(=O)N4[C@H]3CO)cc2)c1,nt,13,nt,nt,nt,nt,nt
N#Cc1cccc(-c2ccc3c(c2)[C@@H]2[C@@H](CCN2Cc2cncnc2)[C@H](CO)N3)c1,112*,0,nt,115*,81,6,40*
Cc1noc(C)c1NC(=O)N(C)C[C@H]1Oc2ccc(NS(=O)(=O)c3ccc(Cl)cc3)cc2CC(=O)N([C@@H](C)CO)C[C@@H]1C,24,-1,-3,nt,nt,nt,nt
O=C(c1ccncc1)N1CCCCN2[C@H](C1)[C@@H](c1ccc(C#Cc3ccccn3)cc1)[C@@H]2CO,108*,1,nt,105*,13,3,5
C[C@@H]1CCCCO[C@@H](CN(C)S(=O)(=O)c2ccccc2)[C@H](C)CN([C@@H](C)CO)C(=O)c2cc(NC(=O)Nc3ccc(F)cc3)ccc2O1,104*,-2,5,107*,38,1,-9
C[C@H]1CN([C@@H](C)CO)S(=O)(=O)c2ccc(C#Cc3ccc(F)cc3)cc2O[C@@H]1CN(C)C(=O)NC1CCCCC1,80,2,-2,nt,nt,nt,nt
CN1C(=O)c2cc(NC(=O)Cc3cccs3)ccc2OC[C@@H]2O[C@H](CC(=O)N[C@H]3CCN(Cc4ccccc4)C3)CC[C@@H]21,94,-1,nt,nt,nt,nt,nt
O=C(N/N=C/c1c(O)cc(O)cc1O)c1ccccc1O,nt,nt,0,nt,nt,nt,nt
N#C[C@H]1[C@@H](c2ccc(-c3cccc(F)c3)cc2)[C@@H](CO)N1c1nc(-c2ccccc2)cs1,94,2,nt,nt,nt,nt,nt
C[C@@H]1CN([C@@H](C)CO)C(=O)Cc2cc(NC(=O)Nc3ccccc3)ccc2O[C@@H]1CN(C)Cc1ccc2c(c1)OCO2,83,4,0,nt,nt,nt,nt
C[C@@H]1CN([C@H](C)CO)C(=O)c2cccc(NC(=O)c3ccc(-c4nccs4)cc3)c2O[C@H]1CN(C)Cc1ccc(Oc2ccccc2)cc1,78,-6,2,nt,nt,nt,nt
C[C@@H]1CCCCO[C@H](CN(C)S(=O)(=O)c2ccccc2)[C@H](C)CN([C@@H](C)CO)C(=O)c2cc(NC(=O)Nc3ccccc3)ccc2O1,51,0,0,nt,nt,nt,nt
C[C@@H]1CN([C@H](C)CO)C(=O)c2cc(NC(=O)c3ccccc3)ccc2O[C@@H](C)CCCCO[C@H]1CN(C)Cc1ccccc1,103*,0,nt,113*,68,4,89*
CCC(=O)N1[C@H](CN(CC)C(=O)c2cccc(F)c2)[C@H](c2ccccc2)[C@@H]1CO,13,5,nt,nt,nt,nt,nt
CN1C(=O)c2cc(NC(=O)c3ccc(F)c(F)c3)ccc2OC[C@H]2O[C@H](CC(=O)N[C@H]3CCN(Cc4ccccc4)C3)CC[C@@H]21,108*,-3,nt,49,84,-15,-1
C[C@H](CO)N1C[C@H](C)[C@H](CN(C)Cc2ccccn2)Oc2ncc(C#CC3(O)CCCC3)cc2C1=O,39,-1,-2,nt,nt,nt,nt
C[C@@H]1CN([C@H](C)CO)C(=O)c2cc(NC(=O)Cc3ccccc3)ccc2O[C@@H](C)CCCCO[C@@H]1CN(C)S(=O)(=O)c1ccc(Cl)cc1,108*,-2,nt,109*,85,-13,22
Cc1ccc(N(C(C)C(=O)Nc2ccccc2Br)S(C)(=O)=O)cc1C (stereo not given),nt,nt,0,nt,nt,nt,nt
C[C@@H]1CN([C@H](C)CO)C(=O)c2cc(NS(=O)(=O)c3cccs3)ccc2O[C@@H](C)CCCCO[C@H]1CN(C)S(=O)(=O)c1ccccc1,nt,-1,-1,nt,nt,nt,nt
C[C@@H]1CN([C@H](C)CO)C(=O)Cc2cc(NC(=O)C3CC3)ccc2O[C@@H]1CN(C)CC1CCCCC1,12,-1,2,nt,nt,nt,nt
C[C@@H]1CN([C@H](C)CO)C(=O)c2cccc(NC(=O)c3cnccn3)c2O[C@H]1CN(C)S(C)(=O)=O,-104,5,2,nt,nt,nt,nt
N#C[C@@H]1[C@@H](c2ccc(-c3ccc(F)cc3)cc2)[C@@H](CO)N1c1nc(-c2ccccc2)cs1,105*,-3,nt,108*,96*,16,13
SMILES,T cruzi growth-1,GASC1 inh,IDH1 mut inh,T cruzi growth-2,T cruzi growth-3,3T3 cytotox,NIH3T3 tox 2
CCCNC(=O)N1[C@@H]2c3ccc(-c4ccc(F)cc4)c(=O)n3C[C@@H]2[C@@H](CO)[C@@H]1C(=O)N1CCCCC1,102*,-1,nt,0,0,-14,21
CCC(=O)N(C)C[C@H]1Oc2ncc(-c3ccccc3C)cc2C(=O)N([C@H](C)CO)C[C@H]1C,5,2,1,nt,nt,nt,nt
Cn1cnc(S(=O)(=O)N2[C@@H]3CNC[C@H]2C3c2ccc(-c3ccccc3F)cc2)c1 (stereo not given in full),nt,-2,nt,nt,nt,nt,nt
C[C@@H]1CN([C@H](C)CO)S(=O)(=O)c2ccc(/C=C/c3ccccc3)cc2O[C@H]1CN(C)C(=O)NC1CCCCC1,nt,10,4,nt,nt,nt,nt
N#C[C@H]1[C@@H](c2ccc(C#CC3(O)CCCC3)cc2)[C@@H](CO)N1C(=O)C1CCCCC1,93,2,nt,nt,nt,nt,nt
O=C(c1ccc2c(c1)OCO2)N1CCCCN2[C@H](C1)[C@@H](c1ccc(-c3ccccc3)cc1)[C@@H]2CO,88,0,nt,nt,nt,nt,nt
CC1(C)[C@H]2CC=C(/C=N\NC(=O)c3ccccc3O)[C@@H]1C2,nt,nt,0,nt,nt,nt,nt
CCCN1[C@@H]2c3ccc(-c4ccccc4F)c(=O)n3C[C@@H]2[C@@H](CO)[C@@H]1C(=O)NCC,98*,2,nt,21,-15,4,-6
